From ChEMBL document CHEMBL5058577, “EUbOPEN Chemogenomics Library 2 (Multiplex)” (2022)

Test system: HEK-293T
Assay: Multiplex assay against HEK293T
Type: toxicity, cell-based
Details: human
How it was run: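 Tubulin, mitochondrial-mass and membrane-permeability phenotypes are per cents of healthy-nucleus cells. Cells were gated by CellPathfinder machine learning into Hoechst high-intensity objects or normal cells, normal cells into healthy, pyknosed or fragmented nuclei, and pyknosed cells into mitotic or apoptotic. Before that, live cells stained at seeding with Hoechst33342, BioTracker Green Microtubule Cytoskeleton Dye, MitoTracker Red and Annexin V Alexa Fluor 680 were imaged on a CQ1 microscope at 37°C and 5% CO2 after compound addition.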

[1] = 12 h, 1 µM, compound concentration 1 uM, replicate 1
[2] = 12 h, 1 µM, compound concentration 1 uM, replicate 2
[3] = 12 h, 10 µM, compound concentration 10 uM, replicate 1
[4] = 12 h, 10 µM, compound concentration 10 uM, replicate 2
[5] = 24 h, 1 µM, compound concentration 1 uM, replicate 1
[6] = 24 h, 1 µM, compound concentration 1 uM, replicate 2
[7] = 24 h, 10 µM, compound concentration 10 uM, replicate 1
[8] = 24 h, 10 µM, compound concentration 10 uM, replicate 2
[9] = 48 h, 1 µM, compound concentration 1 uM, replicate 1
[10] = 48 h, 1 µM, compound concentration 1 uM, replicate 2
[11] = 48 h, 10 µM, compound concentration 10 uM, replicate 1
[12] = 48 h, 10 µM, compound concentration 10 uM, replicate 2

SMILES: COc1cccc2c1c(NS(=O)(=O)c1ccc(Cl)s1)nn2Cc1cccc(CNC(=O)C(C)(C)O)c1
- Population Apoptotic (%) [1]: 31%
- Population Fragmented Nuclei (%) [1]: 6%
- Population Healthy Nuclei (%) [1]: 82%
- Population Hoechst High Intensity Objects (%) [1]: 6%
- Population Membrane Permeable-Phenotype (%) [1]: 0%
- Population Mitochondria Different-Phenotype (%) [1]: 39%
- Population Mitotic Cells (%) [1]: 68%
- Population Normal (%) [1]: 93%
- Population Pyknosed Nuclei (%) [1]: 10%
- Population Tubulin-Different-Phenotype (%) [1]: 26%
- Total Cell Count [1]: 469
- Population Apoptotic (%) [2]: 34%
- Population Fragmented Nuclei (%) [2]: 7%
- Population Healthy Nuclei (%) [2]: 77%
- Population Hoechst High Intensity Objects (%) [2]: 10%
- Population Mitochondria Different-Phenotype (%) [2]: 52%
- Population Mitotic Cells (%) [2]: 65%
- Population Normal (%) [2]: 89%
- Population Pyknosed Nuclei (%) [2]: 15%
- Population Tubulin-Different-Phenotype (%) [2]: 23%
- Total Cell Count [2]: 315
- Population Apoptotic (%) [3]: 42%
- Population Fragmented Nuclei (%) [3]: 6%
- Population Healthy Nuclei (%) [3]: 80%
- Population Hoechst High Intensity Objects (%) [3]: 7%
- Population Membrane Permeable-Phenotype (%) [3]: 0%
- Population Mitochondria Different-Phenotype (%) [3]: 51%
- Population Mitotic Cells (%) [3]: 57%
- Population Normal (%) [3]: 92%
- Population Pyknosed Nuclei (%) [3]: 12%
- Population Tubulin-Different-Phenotype (%) [3]: 38%
- Total Cell Count [3]: 356
- Population Apoptotic (%) [4]: 35%
- Population Fragmented Nuclei (%) [4]: 5%
- Population Healthy Nuclei (%) [4]: 78%
- Population Hoechst High Intensity Objects (%) [4]: 11%
- Population Mitochondria Different-Phenotype (%) [4]: 69%
- Population Mitotic Cells (%) [4]: 65%
- Population Normal (%) [4]: 88%
- Population Pyknosed Nuclei (%) [4]: 16%
- Population Tubulin-Different-Phenotype (%) [4]: 33%
- Total Cell Count [4]: 280
- Population Apoptotic (%) [5]: 26%
- Population Fragmented Nuclei (%) [5]: 7%
- Population Healthy Nuclei (%) [5]: 81%
- Population Hoechst High Intensity Objects (%) [5]: 2%
- Population Membrane Permeable-Phenotype (%) [5]: 0%
- Population Mitochondria Different-Phenotype (%) [5]: 22%
- Population Mitotic Cells (%) [5]: 73%
- Population Normal (%) [5]: 97%
- Population Pyknosed Nuclei (%) [5]: 11%
- Population Tubulin-Different-Phenotype (%) [5]: 17%
- Total Cell Count [5]: 617
- Population Apoptotic (%) [6]: 44%
- Population Fragmented Nuclei (%) [6]: 6%
- Population Healthy Nuclei (%) [6]: 84%
- Population Hoechst High Intensity Objects (%) [6]: 7%
- Population Mitochondria Different-Phenotype (%) [6]: 37%
- Population Mitotic Cells (%) [6]: 55%
- Population Normal (%) [6]: 92%
- Population Pyknosed Nuclei (%) [6]: 8%
- Population Tubulin-Different-Phenotype (%) [6]: 15%
- Total Cell Count [6]: 357
- Population Apoptotic (%) [7]: 40%
- Population Fragmented Nuclei (%) [7]: 10%
- Population Healthy Nuclei (%) [7]: 73%
- Population Hoechst High Intensity Objects (%) [7]: 5%
- Population Membrane Permeable-Phenotype (%) [7]: 0%
- Population Mitochondria Different-Phenotype (%) [7]: 34%
- Population Mitotic Cells (%) [7]: 60%
- Population Normal (%) [7]: 94%
- Population Pyknosed Nuclei (%) [7]: 16%
- Population Tubulin-Different-Phenotype (%) [7]: 23%
- Total Cell Count [7]: 462
- Population Fragmented Nuclei (%) [8]: 9%
- Population Healthy Nuclei (%) [8]: 77%
- Population Mitochondria Different-Phenotype (%) [8]: 46%
- Population Pyknosed Nuclei (%) [8]: 12%
- Population Tubulin-Different-Phenotype (%) [8]: 22%
- Total Cell Count [8]: 384
- Population Apoptotic (%) [9]: 16%
- Population Fragmented Nuclei (%) [9]: 10%
- Population Healthy Nuclei (%) [9]: 83%
- Population Hoechst High Intensity Objects (%) [9]: 2%
- Population Membrane Permeable-Phenotype (%) [9]: 0%
- Population Mitochondria Different-Phenotype (%) [9]: 18%
- Population Mitotic Cells (%) [9]: 83%
- Population Normal (%) [9]: 97%
- Population Pyknosed Nuclei (%) [9]: 6%
- Population Tubulin-Different-Phenotype (%) [9]: 11%
- Total Cell Count [9]: 1062
- Population Apoptotic (%) [10]: 28%
- Population Fragmented Nuclei (%) [10]: 11%
- Population Membrane Permeable-Phenotype (%) [10]: 2%
- Population Mitochondria Different-Phenotype (%) [10]: 21%
- Population Mitotic Cells (%) [10]: 71%
- Population Pyknosed Nuclei (%) [10]: 4%
- Population Tubulin-Different-Phenotype (%) [10]: 10%
- Total Cell Count [10]: 591
- Population Apoptotic (%) [11]: 26%
- Population Fragmented Nuclei (%) [11]: 16%
- Population Healthy Nuclei (%) [11]: 72%
- Population Hoechst High Intensity Objects (%) [11]: 4%
- Population Membrane Permeable-Phenotype (%) [11]: 0%
- Population Mitochondria Different-Phenotype (%) [11]: 25%
- Population Mitotic Cells (%) [11]: 73%
- Population Normal (%) [11]: 95%
- Population Pyknosed Nuclei (%) [11]: 10%
- Population Tubulin-Different-Phenotype (%) [11]: 16%
- Total Cell Count [11]: 646
- Population Apoptotic (%) [12]: 35%
- Population Fragmented Nuclei (%) [12]: 8%
- Population Healthy Nuclei (%) [12]: 83%
- Population Mitochondria Different-Phenotype (%) [12]: 27%
- Population Mitotic Cells (%) [12]: 65%
- Population Pyknosed Nuclei (%) [12]: 7%
- Population Tubulin-Different-Phenotype (%) [12]: 12%
- Total Cell Count [12]: 550
